Assay results: ChEMBL document CHEMBL1949585, “Design, synthesis and evaluation of telomerase inhibitory, hTERT repressing, and anti-proliferation activities of symmetrical 1,8-disubstituted amidoanthraquinones” (Eur J Med Chem, 2012)

How the values were obtained:
[1] = Inhibition of human TERT expression in H1299 cells at 100 uM after 24 hrs by secreted alkaline phosphatase reporter gene assay relative to control; values are per cent of control; conditions: NCI-H1299
CCRF-CEM = assay: Cytotoxicity against human CCRF-CEM cells assessed as cell growth at 10 uM relative to control; type: functional; conditions: read-out: Activity
Method in brief: (§1)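 Single-concentration screen in the NCI 60 human tumour cell line panel covering nine cancer types. Values are the mean growth percentage of compound-treated cells, with untreated control cells set as 100%.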

A549 = assay: Cytotoxicity against human A549 cells assessed as cell growth at 10 uM relative to control; type: functional; conditions: read-out: Activity
Method in brief: as §1

HL-60(TB) = assay: Cytotoxicity against human HL-60(TB) cells assessed as cell growth at 10 uM relative to control; type: functional; conditions: read-out: Activity
Method in brief: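 Tested in the NCI 60 human tumour cell line panel, covering nine cancer cell types, at a single concentration. The value is the mean growth percentage of treated cells, with untreated control cells taken as 100%.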

[2] = Cytotoxicity against human Hs 578T cells assessed as cell growth at 10 uM relative to control; type: functional; conditions: read-out: Activity
Method in brief: as §1

SF-539 = assay: Cytotoxicity against human SF539 cells assessed as cell growth at 10 uM relative to control; type: functional; conditions: read-out: Activity
Method in brief: as §1

OVCAR-8 = assay: Cytotoxicity against human OVCAR8 cells assessed as cell growth at 10 uM relative to control; type: functional; conditions: read-out: Activity
Method in brief: as §1

SNB-19 = assay: Cytotoxicity against human SNB19 cells assessed as cell growth at 10 uM relative to control; type: functional; conditions: read-out: Activity
Method in brief: (§2)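 Run in the NCI 60-cell human tumour panel. Cells were exposed to 10 µM compound, and growth was given as a percentage of untreated control cells set to 100%.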

DU-145 = assay: Cytotoxicity against human DU145 cells assessed as cell growth at 10 uM relative to control; type: functional; conditions: read-out: Activity
Method in brief: as §1

OVCAR-4 = assay: Cytotoxicity against human OVCAR4 cells assessed as cell growth at 10 uM relative to control; type: functional; conditions: read-out: Activity
Method in brief: as §1

MCF7 = assay: Cytotoxicity against human MCF7 cells assessed as cell growth at 10 uM relative to control; type: functional; conditions: read-out: Activity
Method in brief: as §1

KM12 = assay: Cytotoxicity against human KM12 cells assessed as cell growth at 10 uM relative to control; type: functional; conditions: read-out: Activity
Method in brief: as §1

SR = assay: Cytotoxicity against human SR cells assessed as cell growth at 10 uM relative to control; type: functional; conditions: read-out: Activity
Method in brief: as §2

M14 = assay: Cytotoxicity against human M14 cells assessed as cell growth at 10 uM relative to control; type: functional; conditions: read-out: Activity
Method in brief: as §1

NCI-H522 = assay: Cytotoxicity against human NCI-H522 cells assessed as cell growth at 10 uM relative to control; type: functional; conditions: read-out: Activity
Method in brief: as §1

[3] = Cytotoxicity against human H1299 cells assessed as cell growth at 1 uM after 48 hrs by MTT assay; type: functional; conditions: NCI-H1299, 48 h, read-out: Activity
Method in brief: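 H1299 non-small lung cancer cells were grown in RPMI 1640 with 10% FBS and penicillin/streptomycin at 37 °C in 5% CO2. About 2×10³ cells were seeded per well and held 24 h, then washed with PBS and given fresh medium. Compound, freshly dissolved in DMSO and diluted in complete medium, was added for 48 h. MTT was read at 550 nm after SDS/DMF lysis at 37 °C for 16 h. Values are from three experiments, untreated = 100%, ±SD.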

HCT-116 = assay: Cytotoxicity against human HCT116 cells assessed as cell growth at 10 uM relative to control; type: functional; conditions: read-out: Activity
Method in brief: as §1

SK-MEL-2 = assay: Cytotoxicity against human SK-MEL-2 cells assessed as cell growth at 10 uM relative to control; type: functional; conditions: read-out: Activity
Method in brief: as §1

UACC-62 = assay: Cytotoxicity against human UACC62 cells assessed as cell growth at 10 uM relative to control; type: functional; conditions: read-out: Activity
Method in brief: as §2

RPMI-8226 = assay: Growth inhibition of human RPMI8226 cells at 10 uM relative to control; type: functional; conditions: read-out: GI
Method in brief: as §2

Structure (SMILES) | level, % of control [1] [%] | growth at 10 µM (CCRF-CEM) [%] | growth at 10 µM (A549) [%] | growth at 10 µM (HL-60(TB)) [%] | growth at 10 µM [2] [%] | growth at 10 µM (SF-539) [%] | growth at 10 µM (OVCAR-8) [%] | growth at 10 µM (SNB-19) [%] | growth at 10 µM (DU-145) [%] | growth at 10 µM (OVCAR-4) [%] | growth at 10 µM (MCF7) [%] | growth at 10 µM (KM12) [%] | growth at 10 µM (SR) [%] | growth at 10 µM (M14) [%] | growth at 10 µM (NCI-H522) [%] | growth at 1 µM [3] [%] | growth at 10 µM (HCT-116) [%] | growth at 10 µM (SK-MEL-2) [%] | growth at 10 µM (UACC-62) [%] | inhibition of growth at 10 µM (RPMI-8226) [%]
CCN(CC)CC(=O)Nc1cccc2c1C(=O)c1c(NC(=O)CN(CC)CC)cccc1C2=O | 42 | 84.6 | 91.7 | 94.7 | 111 | 91.7 | 91.2 | 94.1 | 137 | 91.3 | 88.7 | 119 | 88.5 | 98.6 | 88 | 86 | 84.2 | 84 | 93.5 | 
COC(=O)CNCC(=O)Nc1cccc2c1C(=O)c1c(NC(=O)CNCC(=O)OC)cccc1C2=O | 12 | 64.4 | 94.3 | 107 | 104 | 91.9 | 96.3 | 95.3 | 107 | 87.7 | 89.5 | 107 |  | 113 | 96.8 | 84 | 96.4 | 107 | 90.3 | 31.4
